The record followed here is paper PMC12770939 (Clinical Cancer Research, 2025).

In series [1] the test system is phosphorylation of FGFR2, HER3 and AKT. Description: Immunoblotting after 1 hour treatment. Format: cell-based. The following applies: solely in MFE280 cells, 2-μmol/L. An outline of the steps: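 Cells treated 1 h with 0.03 μmol/L FGFR2 inhibitor or 2 μmol/L lapatinib, then immunoblotted. Transfer to nitrocellulose; block 1 h in 5% milk/TBST RT. Primary antibody 1:1,000 overnight at 4°C; HRP secondary 1:10,000 1 h RT; ECL with film. n=2.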

For another series, the system named is HER3–p85β interaction. Description: Co-IP of p85β / HER3. Format: cell-based. In a few lines:
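Cells exposed to test compound or FGFR2 inhibitor at several concentrations for 1 h. Lysis in Tris pH 7.5/NaCl/EDTA/1% NP40/10% glycerol with protease and phosphatase inhibitors. 1 mg lysate incubated overnight with anti-p85β (1:100, 1 mL), then protein A agarose 2 h. Immunoblot on nitrocellulose with 1:1,000 primary overnight at 4°C, HRP secondary 1:10,000 1 h RT, ECL/film. n=2.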

Series [2] relates to p110α. Description: Ubiquitin pulldown. Format: cell-based. The following applies: 6 hours.
The subject of another series is RAS-GTP. Description: RAS-GTP pulldown and RAS co-IP. Format: cell-based. The following applies: MFM223 or MFE280 cells. In a few lines: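 Cells treated with FGFR2 inhibitor or lapatinib for varying durations. Lysis on ice in 25 mM Tris pH 7.5, 150 mM NaCl, 1 mM EDTA, 1% NP40, 5 mM MgCl2, 10% glycerol plus inhibitors. Lysates incubated with capture bead conjugate or mouse IgG magnetic beads (control) at 4°C for 5 h. Beads washed 3× in cold buffer, eluted in sample buffer, immunoblotted.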

The next series relates to pAKT. Description: Western blots of PI3K signaling feedback over time. To be noted: PIK3CAmut MFM223 cells. Format: cell-based. In a few lines: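 PIK3CA-mutant MFM223 and PIK3CA-WT SUM52PE cells treated with 0.5 μmol/L test compound or 1 μmol/L reference PI3Kα inhibitor, with lysates taken at several durations. Immunoblotted for pHER3 and pAKT: nitrocellulose, 5% milk/TBST block, primary 1:1,000 overnight at 4°C, HRP secondary 1:10,000, ECL/film. n=2.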

The subject of series [3] is FGFR2-expressing cell lines. To be noted: excess Bliss score, n=14 cell lines, Supplementary Fig. S11.
The subject of series [4] is SUM52PE, MFE296, AN3CA and MFE280 cell lines. Description: Dose-response proliferation assays. Type of series: cell-based. To be noted: MFE296, AN3CA (FGFR2-high) and MFE280 (FGFR2-low).
For series [5], the system named is phosphorylation of FGFR, FRS2α, PLCɣ, AKT, and ERK. Description: Western blots of FGFR signaling. Format: cell-based. To be noted: SUM52PE, MFE296, and AN3CA cells; 24 h. An outline of the steps:
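Lysates resolved and transferred to nitrocellulose; blocked 1 h in 5% milk/TBST (20 mM Tris-HCl pH 7.5, 135 mM NaCl, 0.1% Tween 20) at RT. Primary antibodies 1:1,000 overnight at 4°C; HRP anti-mouse or anti-rabbit 1:10,000 1 h RT. Detection by ECL and film.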

Series [6] is described as follows: Phase 1 dose-escalation study NCT03006172 arm A: safety, DLT, MTD. Format: in vivo, human.
Series [7] in a line: Phase 1 study: plasma pharmacokinetics, noncompartmental analysis. Type of series: in vivo, human. In a few lines: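 Oral single dose on C1D1, then 7-day washout with serial plasma PK sampling, then once-daily dosing from C1D8. PK population: patients with ≥1 dose and ≥1 evaluable post-dose sample. Parameters from plasma concentration–time profiles after single and multiple doses by noncompartmental analysis, summarized by dose level.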

The next series has as its system PIK3CAmut solid tumors. Description: Phase 1 study: antitumor activity per RECIST v1.1. Type of series: in vivo, human.
The test system of series [8] is FDG uptake of target lesions. Description: FDG-PET imaging pharmacodynamic response. Format: in vivo, human. An outline of the steps: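 FDG-PET at baseline and after 2 weeks of oral once-daily dosing (C1D22–28; C1D15–22 for backfill). On-treatment scans 1–4 h post-dose; blood glucose <180 mg/dL required. Central read by one radiologist; up to five target lesions (tumor:background ≥2:1, longest diameter ≥15 mm). PMR: >25% decrease in mean % change of lean-body-mass-corrected SUVmax, no new FDG-avid lesions.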

The test system of a further series is pAKT, pS6, Ki67. Description: IHC analysis of paired tumor tissue samples. The following applies: baseline vs C1D15 biopsies, nine patients. Type of series: in vivo, human. An outline of the steps:
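Paired FFPE tumor biopsies from baseline and C1D15 during oral once-daily dosing. IHC for Ki67 (rabbit mAb clone 30-9; nuclear staining), pAKT and pS6. Cytoplasmic pAKT/pS6 scored by H-score: intensity 0, 1+, 2+, 3+. H-score = Σ(% cells at each intensity × intensity).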

A further series relates to PIK3CA MAF in ctDNA. Description: ctDNA PIK3CA mutation allele frequency dynamics. Format: in vivo, human. The following applies: pretreatment vs on-treatment, majority of paired specimens.
Series [9] has as its target p110α (Homo sapiens, UniProt P42336). Description: Ubiquitin pulldown. Type of series: cell-based. The following applies: PIK3CA WT cell line SUM52PE; 6 hours.
In a further series the target is mutated p110α (Homo sapiens, UniProt P42336, H1047R). Type of series: cell-based. To be noted: FGFR2 N550K-overexpressing cells, not matched control cells; 24 h.
Series [10] relates to MFM223 X2.2 tumor xenograft. Description: MFM223 X2.2 xenograft efficacy study. Format: in vivo, NCR nude mice. The following applies: single agent, 25 mg/kg daily for 22 days.
A further series deals with MFM223 cell line. Description: Live-cell imaging by IncuCyte, long-term proliferation. Format: cell-based. The following applies: single agent. In a few lines:
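Plated at 2,000 cells/well; inhibitors added next day at set concentrations. Medium with or without inhibitors renewed every 7 days. Phase-contrast imaging every 4 h in IncuCyte Zoom; confluence tracked in six replicate wells for the whole experiment.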

Chain of p110α (Homo sapiens, UniProt P42336) (P42336 whole entry): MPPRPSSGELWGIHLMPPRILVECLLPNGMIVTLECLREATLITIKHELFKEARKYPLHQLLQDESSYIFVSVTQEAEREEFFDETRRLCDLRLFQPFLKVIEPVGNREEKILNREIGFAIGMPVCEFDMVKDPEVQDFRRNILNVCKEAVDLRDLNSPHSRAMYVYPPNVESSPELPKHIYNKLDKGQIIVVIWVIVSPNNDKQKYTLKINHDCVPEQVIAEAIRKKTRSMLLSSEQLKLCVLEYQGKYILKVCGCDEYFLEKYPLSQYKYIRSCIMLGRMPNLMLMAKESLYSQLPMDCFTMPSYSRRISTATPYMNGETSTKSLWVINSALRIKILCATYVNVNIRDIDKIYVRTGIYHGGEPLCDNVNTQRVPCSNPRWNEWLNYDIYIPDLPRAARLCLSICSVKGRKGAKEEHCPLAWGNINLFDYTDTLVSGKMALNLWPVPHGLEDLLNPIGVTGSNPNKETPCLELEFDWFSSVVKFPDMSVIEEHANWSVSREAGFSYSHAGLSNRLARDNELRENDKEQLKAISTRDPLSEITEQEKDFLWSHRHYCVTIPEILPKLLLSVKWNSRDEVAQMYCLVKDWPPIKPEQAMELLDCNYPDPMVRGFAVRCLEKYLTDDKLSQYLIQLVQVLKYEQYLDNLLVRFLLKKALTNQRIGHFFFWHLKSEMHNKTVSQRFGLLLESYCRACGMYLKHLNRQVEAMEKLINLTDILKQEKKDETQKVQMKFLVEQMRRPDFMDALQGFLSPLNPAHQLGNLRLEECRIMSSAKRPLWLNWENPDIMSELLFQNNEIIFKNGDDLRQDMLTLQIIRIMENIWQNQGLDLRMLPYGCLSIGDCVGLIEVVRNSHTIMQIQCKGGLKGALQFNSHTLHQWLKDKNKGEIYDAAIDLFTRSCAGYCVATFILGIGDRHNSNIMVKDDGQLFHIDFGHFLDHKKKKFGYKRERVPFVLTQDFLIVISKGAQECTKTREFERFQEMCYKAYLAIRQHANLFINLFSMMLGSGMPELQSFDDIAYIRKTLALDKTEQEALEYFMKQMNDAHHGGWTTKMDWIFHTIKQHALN
Chain of mutated p110α (P42336 whole entry H1047R): as the sequence (P42336 whole entry) above, with H1047R counted along it
Chain of mutated p110α (O00459 whole entry partner): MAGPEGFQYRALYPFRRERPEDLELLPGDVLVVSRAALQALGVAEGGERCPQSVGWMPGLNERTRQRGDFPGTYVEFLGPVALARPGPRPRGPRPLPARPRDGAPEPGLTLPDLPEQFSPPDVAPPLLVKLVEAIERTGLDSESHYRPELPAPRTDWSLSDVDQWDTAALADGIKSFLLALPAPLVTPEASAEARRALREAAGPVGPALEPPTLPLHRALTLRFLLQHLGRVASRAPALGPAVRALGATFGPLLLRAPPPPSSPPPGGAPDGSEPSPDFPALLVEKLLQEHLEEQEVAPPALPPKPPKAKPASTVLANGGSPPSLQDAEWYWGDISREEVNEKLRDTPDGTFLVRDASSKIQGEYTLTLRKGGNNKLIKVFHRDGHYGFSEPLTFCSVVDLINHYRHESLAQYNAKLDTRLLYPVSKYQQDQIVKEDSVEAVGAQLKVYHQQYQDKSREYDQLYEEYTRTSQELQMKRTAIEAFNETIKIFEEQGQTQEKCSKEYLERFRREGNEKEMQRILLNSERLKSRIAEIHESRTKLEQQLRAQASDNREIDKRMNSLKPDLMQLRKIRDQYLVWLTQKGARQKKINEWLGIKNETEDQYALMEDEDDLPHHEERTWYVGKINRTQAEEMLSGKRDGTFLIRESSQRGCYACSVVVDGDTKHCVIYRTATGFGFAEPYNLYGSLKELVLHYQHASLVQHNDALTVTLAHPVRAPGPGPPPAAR

Consider `CS(=O)(=O)CCNCc1ccc(-c2ccc3ncnc(Nc4ccc(OCc5cccc(F)c5)c(Cl)c4)c3c2)o1` [lapatinib, reference compound], for which the “phosphorylation of HER3 and AKT” value in series [1] is on record as “decreased phosphorylation”. Besides, the “HER3–p85β interaction” value in the series on HER3–p85β interaction (MFE280 FGFR2-low cells, 1 h) is listed as “suppressed”. For the same compound, the “effect on inavolisib-induced p110α ubiquitination” value in the series on p110α [2] (MFE280 cells, combined with inavolisib) was “prevented”. Further, the “RAS-GTP levels and RAS–p110α interaction” value in the series on RAS-GTP was “affected neither”.
In the case of `Cc1nc(NC(=O)N2CCC[C@H]2C(N)=O)sc1-c1ccnc(C(C)(C)C(F)(F)F)c1` [alpelisib, reference compound], the “time to pAKT rebound” value with pAKT (1-μmol/L alpelisib) worked out at 30 minutes.
For `C[C@@H](Oc1ccc2[nH]nc(/C=C/c3cnn(CCO)c3)c2c1)c1c(Cl)cncc1Cl` [LY2874455], in series [3], the “combination effect with inavolisib” value is listed as “synergized”.
With `CCN1CCN(c2ccc(Nc3cc(N(C)C(=O)Nc4c(Cl)c(OC)cc(OC)c4Cl)ncn3)cc2)CC1` [infigratinib], the “sensitivity of cell lines” value in series [4] is “sensitive”. For the same compound, in series [5], the “reduction of phosphorylation of FGFR and downstream effectors” value was “equal potency”. In addition, the “combination effect with inavolisib” value in series [3] was “synergized”.
On to `C[C@H](Nc1ccc2c(c1)OCCn1cc(N3C(=O)OC[C@H]3C(F)F)nc1-2)C(N)=O` [inavolisib], for which the “DLT-evaluable patients who experienced DLTs” value in series [6] (12-mg dose group, grade 4 hyperglycemia and grade 3 fatigue that lasted 5 days) was “two of four”. In [6] (All grades, N = 20), the “Alopecia, related AE” value is reported as 3 (15) n (%); the “Asthenia, related AE” value is 2 (10) n (%); the “Constipation, related AE” value is 2 (10) n (%); the “Decreased appetite, related AE” value was 4 (20) n (%). In series [6] (All grades, N = 20), the “Diarrhea, related AE” value was 9 (45) n (%); the “Dysgeusia, related AE” value is 2 (10) n (%); the “Fatigue, related AE” value is on record as 3 (15) n (%); the “Flatulence, related AE” value is reported as 2 (10) n (%). Also, in [6] (All grades, N = 20), the “Headache, related AE” value is 2 (10) n (%); the “Hyperglycemia, related AE” value is recorded as 14 (70) n (%); the “Hyponatremia, related AE” value was 2 (10) n (%); the “Lymphopenia, related AE” value is listed as 2 (10) n (%). Further, in series [6] (All grades, N = 20), the “Nausea, related AE” value is reported as 3 (15) n (%); the “Stomatitis (grouped term), related AE” value was 4 (20) n (%); the “Taste disorder, related AE” value is reported as 2 (10) n (%); the “Thrombocytopenia, related AE” value is reported as 2 (10) n (%). In series [6] (All grades, N = 20), the “Total number of patients with at least one AE, related AE” value was 19 (95) n (%); the “Vision blurred, related AE” value is listed as 2 (10) n (%); the “Vomiting, related AE” value is 4 (20) n (%); the “Weight decreased, related AE” value was 3 (15) n (%). Also, the “patients with at least one related AE leading to dose modification” value in series [6] (Eleven patients, N = 20) is reported as 55%. Further, in series [6] (Grades 3–5, N = 20), the “Alopecia, related AE” value is reported as 0 n (%); the “Asthenia, related AE” value is given as 1 (5) n (%); the “Constipation, related AE” value is listed as 0 n (%); the “Decreased appetite, related AE” value is recorded as 0 n (%). Further, in series [6] (Grades 3–5, N = 20), the “Diarrhea, related AE” value is recorded as 0 n (%); the “Dysgeusia, related AE” value is listed as 0 n (%); the “Fatigue, related AE” value is listed as 1 (5) n (%); the “Flatulence, related AE” value is reported as 0 n (%). In series [6] (Grades 3–5, N = 20), the “Headache, related AE” value is on record as 0 n (%); the “Hyperglycemia, related AE” value is reported as 4 (20) n (%); the “Hyponatremia, related AE” value was 0 n (%); the “Lymphopenia, related AE” value was 1 (5) n (%). In series [6] (Grades 3–5, N = 20), the “Nausea, related AE” value is reported as 1 (5) n (%); the “Stomatitis (grouped term), related AE” value is recorded as 0 n (%); the “Taste disorder, related AE” value is given as 0 n (%); the “Thrombocytopenia, related AE” value is on record as 0 n (%). Further, in [6] (Grades 3–5, N = 20), the “Total number of patients with at least one AE, related AE” value is reported as 8 (40) n (%); the “Vision blurred, related AE” value is recorded as 0 n (%); the “Vomiting, related AE” value was 0 n (%); the “Weight decreased, related AE” value is listed as 1 (5) n (%). For the same compound, in [6] (N = 20), the “grade 5 AE” value is on record as “No grade 5 AE”, the “grade of treatment-related diarrhea events” value is 1 to 2 and the “treatment-related grade ≥3 gastrointestinal toxicities” value is listed as “No treatment-related grade ≥3 gastrointestinal toxicities”. The “serious AE related to inavolisib” value in series [6] (grade 4 hyperglycemia, 12-mg cohort) is “One patient”. For the same compound, the colitis result in [6] (monotherapy, including nine patients on treatment for ≥5 months) is “not observed”. Further, the “maximum tolerated dose (MTD)” value in [6] (once daily oral, patients with PIK3CAmut solid tumors) is reported as 9 mg. In series [6] (one patient, grade 1, N = 20), this compound gave a treatment-related rash of 5%. Further, the accumulation entry in series [7] (continuous once-daily dosing) was “twofold”. Further, in series [7] (human, plasma, oral), the half-life is 16 h. Besides, the “plasma exposure versus dose” value in series [7] (single and multiple doses, 6-12 mg) is on record as “dose-proportional”. Besides, the “median progression-free survival (PFS)” value in the series on PIK3CAmut solid tumors (95% CI, 3.5–7.3) was 3.7 months. Moreover, in the series with PIK3CAmut solid tumors (95% CI, 15–59), the “landmark PFS rate at 6 months” value was determined as 37%. The clinical benefit rate with PIK3CAmut solid tumors (N = 20 (n = 9)) turned out to be 45%. Also, the “best overall response rate (PR)” value in the series on PIK3CAmut solid tumors (patients with measurable disease (n = 19), RECIST v1.1) amounted to 26%. Moreover, the duration of response in the series on PIK3CAmut solid tumors (responders with a confirmed response, 95% CI, 3.0–not evaluable) came out at 3.7 months. Further, the “mean reduction in uptake” value in [8] (6 mg) amounted to 25%. In addition, in series [8] (6 mg, 4/7), the “patients achieving a PMR” value is listed as 57%. Also, the “mean reduction in uptake” value in series [8] (>6 mg) was 43%. In addition, the “patients achieving a PMR” value in [8] (>6 mg, 12/13) worked out at 92%. For the same compound, in the series with pAKT, pS6, Ki67, the “PI3K pathway activity (H-scores pAKT, pS6) and Ki67 proliferation” value is given as “consistent decrease”. In the series on PIK3CA MAF in ctDNA, the “PIK3CA MAF over time” value was “decreased”. In addition, in the series on HER3–p85β interaction (SUM52PE, MFM223, and MFE280 cells, 1 hour), the “binding of p85β to HER3” value was “did not affect”. Also, the “ubiquitination of p110α” value on p110α [9] is listed as “no ubiquitination”. Also, the “ubiquitination of p110α” value in the series with p110α [2] (PIK3CAmut cell lines MFM223 and MFE280) was “induced ubiquitination”. Besides, the “mutated p110α protein level” value at mutated p110α was “degradation”. The “time to pAKT reactivation” value in the series on pAKT (0.5-μmol/L inavolisib) is 24 hours. For the same compound, in [10], the tumor growth entry is reported as “did not result in tumor growth inhibition”. For the same compound, the “day of rebound in proliferation (resistance) after treatment initiation” value in the series with MFM223 cell line stood at 11 days.
